Measured values from ChEMBL document CHEMBL4229344 (Eur J Med Chem, 2018).
Activity calls are given as the source filed them. No cut-off for these calls is given here.

How the values were obtained:
[1] = target: Mitogen-activated protein kinase kinase kinase 15 (Homo sapiens) (UniProt Q6ZN16); experiment: Binding affinity to wild-type human partial length MAP3K15 (T625 to L932 residues) expressed in mammalian expression system assessed as residual binding level at 1 uM by Kinomescan method relative to control
EOL1 [2] = experiment: Cell cycle arrest in human EOL-1 cells assessed as accumulation at G0/G1 phase at 0.01 to 0.3 uM after 12 hrs by propidium iodide/RNase staining-based flow cytometric analysis; format: functional
In short: (§1)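 Cells treated with compound or DMSO for the stated periods, fixed overnight in 70% cold ethanol at −20 °C, stained with PI/RNase buffer, then analysed by flow cytometry for cell-cycle distribution. For NCI-H1703 stimulation, PDGF AA was used at 100 ng/mL.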

NCI-H1703 = experiment: Cell cycle arrest in human NCI-H1703 cells assessed as accumulation at G0/G1 phase after 72 hrs by propidium iodide/RNase staining-based flow cytometric analysis; format: functional; in short: as §1
[3] = target: Mitogen-activated protein kinase kinase kinase kinase 5 (Homo sapiens) (UniProt Q9Y4K4); experiment: Binding affinity to wild-type human partial length MAP4K5 (M1 to P297 residues) expressed in bacterial expression system assessed as residual binding level at 1 uM by Kinomescan method relative to control
[4] = Apparent clearance in Sprague-Dawley rat at 1 mg/kg, iv; format: ADME, organism-based; settings: in vivo, read-out: CL(app) (converted)
[5] = target: Tyrosine-protein kinase ABL2 (Homo sapiens) (UniProt P42684); experiment: Binding affinity to wild-type human ABL2 (A248 to G542 residues) expressed in bacterial expression system assessed as residual binding level at 1 uM by Kinomescan method relative to control
In short: (§2)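 KINOMEscan competition binding against 468 purified kinases/mutants, test compound at 1 µM; residual binding relative to control.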

[6] = target: Macrophage colony-stimulating factor 1 receptor (Homo sapiens) (UniProt P07333); experiment: Binding affinity to wild-type human partial length CSF1R (I564 to S939 residues) expressed in bacterial expression system assessed as residual binding level at 1 uM by Kinomescan method relative to control
[7] = target: 1-phosphatidylinositol 3-phosphate 5-kinase (Homo sapiens) (UniProt Q9Y2I7); experiment: Binding affinity to wild-type human partial length PIKFYVE (F1512 to C2098 residues) expressed in mammalian expression system assessed as residual binding level at 1 uM by Kinomescan method relative to control
In short: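 KINOMEscan competition binding against a panel of 468 purified kinases/mutants, compound tested at 1 μM; readout is relative binding activity versus control.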

[8] = test system: ALK tyrosine kinase receptor (Homo sapiens), Q9UM73 [L1196M]; experiment: Binding affinity to wild-type human partial length ALK L1196M mutant (I1088 to E1409 residues) expressed in mammalian expression system assessed as residual binding level at 1 uM by Kinomescan method relative to control
In short: (§3)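 Single-concentration KINOMEscan (DiscoverX) binding screen at 1 μM against a panel of 468 purified kinases and mutants. The read-out is binding relative to control.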

[9] = target: T1, Platelet-derived growth factor receptor alpha (Homo sapiens, UniProt P16234); experiment: Inhibition of PDGFRalpha in human EOL-1 cells assessed as decrease in STAT5 phosphorylation at Y694 residue after 2 hrs in presence of PDGF-AA by Western blot analysis; format: cell-based
[10] = target: T1, Platelet-derived growth factor receptor alpha; experiment: Inhibition of PDGFRalpha (unknown origin) using poly(4:1 Glu,Tyr) peptide as substrate preincubated for 1 hr followed by addition of ATP and measured after 30 mins by ADP-Glo bioluminescence assay
[11] = target: Serine/threonine-protein kinase TAO3 (Homo sapiens) (UniProt Q9H2K8); experiment: Binding affinity to wild-type human partial length TAOK3 (M1 to T316 residues) expressed in mammalian expression system assessed as residual binding level at 1 uM by Kinomescan method relative to control
[12] = target: Mitogen-activated protein kinase 8 (Homo sapiens) (UniProt P45983); experiment: Binding affinity to wild-type human full length JNK1 (M1 to Q384 residues) expressed in mammalian expression system assessed as residual binding level at 1 uM by Kinomescan method relative to control; in short: as §2
[13] = test system: Mast/stem cell growth factor receptor Kit (Homo sapiens), P10721 [V559D]; experiment: Binding affinity to human partial length KIT V559D mutant (Y545 to D952 residues) expressed in bacterial expression system assessed as residual binding level at 1 uM by Kinomescan method relative to control
In short: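 Kinome-wide single-concentration binding screen (KINOMEscan) at 1 μM against a panel of 468 purified kinases and mutants. Read-out is relative binding of each kinase compared with control. Selectivity across the panel was summarised as an S(10) score.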

[14] = target: Inhibitor of nuclear factor kappa-B kinase subunit epsilon (Homo sapiens) (UniProt Q14164); experiment: Binding affinity to wild-type human full length IKK-epsilon (M1 to V716 residues) expressed in mammalian expression system assessed as residual binding level at 1 uM by Kinomescan method relative to control
In short: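 Single-concentration (1 μM) competition-binding screen run by KINOMEscan against a panel of 468 purified kinases and mutants. The read-out is the relative binding activity of the test compound to each kinase.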

[15] = target: Homeodomain-interacting protein kinase 1 (Homo sapiens) (UniProt Q86Z02); experiment: Binding affinity to wild-type human partial length HIPK1 (M146 to I555 residues) expressed in mammalian expression system assessed as residual binding level at 1 uM by Kinomescan method relative to control
In short: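 Kinome-wide competition binding screen against a panel of 468 purified kinases/mutants, with the test compound at a single concentration of 1 μM. Read-out is the relative binding activity of each kinase in the presence of compound.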

[16] = target: Serine/threonine-protein kinase RIO1 (Homo sapiens) (UniProt Q9BRS2); experiment: Binding affinity to wild-type human full length RIOK1 (M1 to K568 residues) expressed in bacterial expression system assessed as residual binding level at 1 uM by Kinomescan method relative to control; in short: as §3
[17] = target: Fibroblast growth factor receptor 1 (Homo sapiens) (UniProt P11362); experiment: Binding affinity to wild-type human partial length FGFR1 (P357 to V669 residues) expressed in bacterial expression system assessed as residual binding level at 1 uM by Kinomescan method relative to control
[18] = target: SRSF protein kinase 3 (Homo sapiens) (UniProt Q9UPE1); experiment: Binding affinity to wild-type human partial length SRPK3 (P41 to P567 residues) expressed in bacterial expression system assessed as residual binding level at 1 uM by Kinomescan method relative to control
EOL1 [19] = experiment: Antitumor activity against human EOL-1 cells xenografted in nu/nu mouse assessed as reduction in tumor cell proliferation at 25 to 100 mg/kg/day, ip by KI-67-staining based microscopic analysis; format: functional, organism-based
In short: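 Female nu/nu mice (6 weeks) given subcutaneous right-flank injection of 5 million EOL-1 cells in PBS/Matrigel 1:1. At 200–400 mm3 tumors, randomized to groups of 6 and dosed daily i.p. for 14 days at 25, 50 or 100 mg/kg/d in 0.5% methylcellulose/0.4% Tween80. Tumor volume = W²×L/2, measured daily.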

T1 sequence (P16234 whole entry): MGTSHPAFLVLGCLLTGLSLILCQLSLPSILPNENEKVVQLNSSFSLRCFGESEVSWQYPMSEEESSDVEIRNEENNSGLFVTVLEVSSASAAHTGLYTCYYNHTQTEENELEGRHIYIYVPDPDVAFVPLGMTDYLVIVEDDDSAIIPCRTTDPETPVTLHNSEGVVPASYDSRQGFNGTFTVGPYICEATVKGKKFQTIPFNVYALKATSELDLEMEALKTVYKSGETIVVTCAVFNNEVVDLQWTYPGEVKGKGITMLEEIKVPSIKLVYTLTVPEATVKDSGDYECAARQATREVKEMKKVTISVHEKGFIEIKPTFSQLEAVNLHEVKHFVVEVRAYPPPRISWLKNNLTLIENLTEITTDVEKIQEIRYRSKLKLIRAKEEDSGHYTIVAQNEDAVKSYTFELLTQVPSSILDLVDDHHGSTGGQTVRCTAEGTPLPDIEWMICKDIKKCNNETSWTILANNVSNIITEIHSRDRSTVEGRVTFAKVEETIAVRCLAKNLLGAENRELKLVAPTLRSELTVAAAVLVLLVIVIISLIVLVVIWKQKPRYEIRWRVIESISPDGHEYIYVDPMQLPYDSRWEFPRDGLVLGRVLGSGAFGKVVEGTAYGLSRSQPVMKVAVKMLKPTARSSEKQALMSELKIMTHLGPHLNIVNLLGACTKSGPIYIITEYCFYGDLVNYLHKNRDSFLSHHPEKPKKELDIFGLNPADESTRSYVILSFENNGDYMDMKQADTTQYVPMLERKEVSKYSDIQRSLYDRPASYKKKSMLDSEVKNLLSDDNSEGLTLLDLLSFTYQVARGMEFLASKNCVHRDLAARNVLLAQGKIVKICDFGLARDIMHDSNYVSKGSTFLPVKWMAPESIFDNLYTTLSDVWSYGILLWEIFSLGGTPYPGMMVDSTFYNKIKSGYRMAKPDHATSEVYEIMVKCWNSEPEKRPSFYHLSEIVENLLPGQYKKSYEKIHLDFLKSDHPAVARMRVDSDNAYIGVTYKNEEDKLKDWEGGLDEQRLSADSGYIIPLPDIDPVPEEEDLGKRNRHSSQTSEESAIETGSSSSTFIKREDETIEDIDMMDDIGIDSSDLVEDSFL
Chain of Mitogen-activated protein kinase 8 (Homo sapiens) (P45983 whole entry, the tested form may be a part): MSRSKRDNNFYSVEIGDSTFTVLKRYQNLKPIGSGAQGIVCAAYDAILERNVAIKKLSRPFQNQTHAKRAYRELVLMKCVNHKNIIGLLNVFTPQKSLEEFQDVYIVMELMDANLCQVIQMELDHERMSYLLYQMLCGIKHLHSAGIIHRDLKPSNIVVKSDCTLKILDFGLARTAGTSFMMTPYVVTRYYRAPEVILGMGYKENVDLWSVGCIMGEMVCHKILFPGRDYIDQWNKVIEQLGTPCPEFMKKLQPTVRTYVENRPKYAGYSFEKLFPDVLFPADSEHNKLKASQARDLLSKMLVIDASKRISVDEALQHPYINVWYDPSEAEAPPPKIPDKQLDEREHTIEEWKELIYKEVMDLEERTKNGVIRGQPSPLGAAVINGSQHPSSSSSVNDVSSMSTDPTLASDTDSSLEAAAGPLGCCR
Chain of Inhibitor of nuclear factor kappa-B kinase subunit epsilon (Homo sapiens) (Q14164 whole entry, the tested form may be a part): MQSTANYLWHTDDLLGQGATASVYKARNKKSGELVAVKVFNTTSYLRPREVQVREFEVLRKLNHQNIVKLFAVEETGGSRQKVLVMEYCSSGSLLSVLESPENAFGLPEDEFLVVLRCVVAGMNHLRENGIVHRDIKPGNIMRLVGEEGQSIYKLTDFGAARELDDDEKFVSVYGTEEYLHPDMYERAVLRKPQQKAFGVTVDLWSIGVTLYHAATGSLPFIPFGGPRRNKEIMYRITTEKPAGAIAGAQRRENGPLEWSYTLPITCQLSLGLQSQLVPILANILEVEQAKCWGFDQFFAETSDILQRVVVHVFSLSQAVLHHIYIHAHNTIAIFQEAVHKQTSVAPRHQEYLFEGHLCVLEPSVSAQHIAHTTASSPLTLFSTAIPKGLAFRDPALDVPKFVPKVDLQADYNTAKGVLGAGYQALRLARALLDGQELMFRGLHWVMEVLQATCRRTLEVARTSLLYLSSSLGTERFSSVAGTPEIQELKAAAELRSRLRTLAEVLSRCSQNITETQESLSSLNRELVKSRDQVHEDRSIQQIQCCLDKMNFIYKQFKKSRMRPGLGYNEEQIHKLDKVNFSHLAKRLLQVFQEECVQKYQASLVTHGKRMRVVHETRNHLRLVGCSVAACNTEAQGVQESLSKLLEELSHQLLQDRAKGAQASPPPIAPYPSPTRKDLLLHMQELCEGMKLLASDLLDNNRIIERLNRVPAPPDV
Chain of Serine/threonine-protein kinase TAO3 (Homo sapiens) (Q9H2K8 whole entry, the tested form may be a part): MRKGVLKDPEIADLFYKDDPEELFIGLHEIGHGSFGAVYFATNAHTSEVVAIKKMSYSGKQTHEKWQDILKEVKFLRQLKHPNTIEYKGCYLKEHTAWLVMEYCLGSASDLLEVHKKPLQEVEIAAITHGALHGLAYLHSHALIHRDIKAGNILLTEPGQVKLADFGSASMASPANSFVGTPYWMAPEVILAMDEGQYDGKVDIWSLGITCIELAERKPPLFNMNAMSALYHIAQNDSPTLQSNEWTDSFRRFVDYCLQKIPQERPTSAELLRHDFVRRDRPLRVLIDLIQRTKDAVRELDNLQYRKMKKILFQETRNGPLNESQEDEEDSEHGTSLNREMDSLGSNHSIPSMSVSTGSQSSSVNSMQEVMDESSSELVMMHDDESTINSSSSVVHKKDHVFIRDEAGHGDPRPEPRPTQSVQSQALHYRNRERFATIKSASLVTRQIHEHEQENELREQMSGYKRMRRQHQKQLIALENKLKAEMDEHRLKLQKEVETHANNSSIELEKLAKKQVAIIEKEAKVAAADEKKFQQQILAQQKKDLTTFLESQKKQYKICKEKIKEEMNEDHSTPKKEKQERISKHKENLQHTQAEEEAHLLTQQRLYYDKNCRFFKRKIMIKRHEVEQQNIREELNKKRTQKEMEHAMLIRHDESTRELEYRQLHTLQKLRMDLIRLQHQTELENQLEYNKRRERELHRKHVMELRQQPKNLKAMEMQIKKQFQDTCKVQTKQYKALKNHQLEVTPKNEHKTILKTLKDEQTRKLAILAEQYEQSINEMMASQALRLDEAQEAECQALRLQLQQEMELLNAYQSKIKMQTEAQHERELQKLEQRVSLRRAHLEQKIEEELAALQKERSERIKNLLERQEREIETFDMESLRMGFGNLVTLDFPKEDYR
Chain of Mitogen-activated protein kinase kinase kinase kinase 5 (Homo sapiens) (Q9Y4K4 whole entry, looked up, the tested form may be a part): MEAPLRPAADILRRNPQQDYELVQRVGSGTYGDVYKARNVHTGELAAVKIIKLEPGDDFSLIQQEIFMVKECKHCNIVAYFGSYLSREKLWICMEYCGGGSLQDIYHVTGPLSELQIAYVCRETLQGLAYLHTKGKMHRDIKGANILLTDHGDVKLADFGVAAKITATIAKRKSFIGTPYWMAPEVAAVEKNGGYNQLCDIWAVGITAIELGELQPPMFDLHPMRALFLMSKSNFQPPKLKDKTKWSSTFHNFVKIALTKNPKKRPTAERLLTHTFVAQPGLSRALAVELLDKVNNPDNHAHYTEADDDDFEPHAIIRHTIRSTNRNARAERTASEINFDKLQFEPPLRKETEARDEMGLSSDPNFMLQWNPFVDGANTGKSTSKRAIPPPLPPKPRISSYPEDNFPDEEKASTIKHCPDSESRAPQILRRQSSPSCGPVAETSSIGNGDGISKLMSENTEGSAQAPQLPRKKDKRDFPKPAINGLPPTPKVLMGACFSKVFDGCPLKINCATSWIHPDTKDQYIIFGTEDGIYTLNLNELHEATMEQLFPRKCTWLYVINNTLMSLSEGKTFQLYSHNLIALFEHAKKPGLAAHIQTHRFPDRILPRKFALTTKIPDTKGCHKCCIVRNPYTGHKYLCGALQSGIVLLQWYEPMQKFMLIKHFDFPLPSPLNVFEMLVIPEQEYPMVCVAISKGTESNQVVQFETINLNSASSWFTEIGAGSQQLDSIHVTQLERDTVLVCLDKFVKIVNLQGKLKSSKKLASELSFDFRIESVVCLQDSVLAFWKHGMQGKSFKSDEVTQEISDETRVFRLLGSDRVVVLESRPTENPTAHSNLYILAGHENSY
Chain of Macrophage colony-stimulating factor 1 receptor (Homo sapiens) (P07333 whole entry, the tested form may be a part): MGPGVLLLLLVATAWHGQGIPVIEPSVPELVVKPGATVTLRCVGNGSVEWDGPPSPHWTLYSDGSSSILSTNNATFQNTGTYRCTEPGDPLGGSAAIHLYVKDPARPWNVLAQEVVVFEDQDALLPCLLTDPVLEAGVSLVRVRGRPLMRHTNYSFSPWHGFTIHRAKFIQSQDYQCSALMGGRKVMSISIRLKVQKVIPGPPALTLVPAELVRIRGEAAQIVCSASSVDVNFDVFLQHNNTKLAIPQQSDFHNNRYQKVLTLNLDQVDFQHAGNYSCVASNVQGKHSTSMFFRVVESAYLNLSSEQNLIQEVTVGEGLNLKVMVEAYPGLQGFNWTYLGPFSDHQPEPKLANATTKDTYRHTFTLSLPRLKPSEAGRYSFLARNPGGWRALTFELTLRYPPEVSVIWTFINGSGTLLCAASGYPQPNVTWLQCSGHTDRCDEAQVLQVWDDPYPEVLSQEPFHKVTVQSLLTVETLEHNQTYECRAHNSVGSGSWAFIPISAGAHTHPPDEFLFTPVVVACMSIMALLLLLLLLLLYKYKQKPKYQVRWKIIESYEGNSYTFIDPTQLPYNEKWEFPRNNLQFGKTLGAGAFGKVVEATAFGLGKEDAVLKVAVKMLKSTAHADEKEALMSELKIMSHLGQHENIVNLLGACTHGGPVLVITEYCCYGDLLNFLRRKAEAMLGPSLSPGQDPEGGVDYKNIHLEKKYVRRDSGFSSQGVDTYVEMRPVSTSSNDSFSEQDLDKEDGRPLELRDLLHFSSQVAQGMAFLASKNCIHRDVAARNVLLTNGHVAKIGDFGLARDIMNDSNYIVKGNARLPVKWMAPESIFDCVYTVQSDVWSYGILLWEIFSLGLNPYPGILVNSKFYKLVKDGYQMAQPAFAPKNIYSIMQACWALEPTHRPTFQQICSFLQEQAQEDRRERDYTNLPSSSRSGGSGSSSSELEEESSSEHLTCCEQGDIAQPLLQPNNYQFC

Compound: Cc1ccc(NC(=O)c2ccc(CN(CCN(C)C)C(=O)c3cccnc3)cc2)cc1Nc1nccc(-c2cccnc2)n1
- Activity [1]: 100%
- Activity (EOL1 [2]): Active
- Activity (NCI-H1703): Dose-dependent effect
- Activity [3]: 97%
- clearance [4]: 32.7 mL/min/kg
- Activity [5]: 69%
- Activity [6]: 10%
- Activity [7]: 91%
- Activity [8]: 100%
- inhibition [9]: Dose-dependent effect
- IC50 [10]: 132 nM
- Activity [11]: 100%
- Activity [12]: 36%
- Activity [13]: 0.8%
- Activity [14]: 100%
- Activity [15]: 79%
- Activity [16]: 100%
- Activity [17]: 98%
- Activity [18]: 85%
- Activity (EOL1 [19]): Active
